The values below come from ChEMBL document CHEMBL2177085 (J Med Chem, 2012).

Test [1] has as its target Platelet-derived growth factor receptor beta (Homo sapiens) (UniProt P09619). Description: Inhibition of PDGFRbeta assessed as enzyme residual activity at 10 uM relative to untreated control. Put shortly: (§1)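 Residual kinase activity at 10 μM compound, determined by a commercial kinase profiling service (Millipore) across 15 kinases of different classes. Each compound tested in duplicate.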

Test [2] has as its target Receptor-type tyrosine-protein kinase FLT3 (Homo sapiens) (UniProt P36888). Description: Inhibition of FLT3 assessed as enzyme residual activity at 10 uM relative to untreated control. Summed up:
as §1

For test [3], the target named is RAF proto-oncogene serine/threonine-protein kinase (Homo sapiens) (UniProt P04049). Description: Inhibition of c-RAF assessed as enzyme residual activity at 10 uM relative to untreated control. Summed up: as §1
Test [4] has as its target CDK6/cyclin D3 (Homo sapiens) (UniProt P30281+Q00534). Description: Inhibition of CDK6/cyclinD3 assessed as enzyme residual activity at 10 uM relative to untreated control. It counts as protein-complex assay. Put shortly:
as §1

In test [5] the target is Glycogen synthase kinase-3 beta (Homo sapiens, UniProt P49841). Description: Inhibition of GSK3beta. Put shortly:
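IC50 determined by a commercial kinase profiling service (Millipore IC50 Profiler); duplicate testing.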

The nature of test [6]: Inhibition of angiogenesis in chick embryo model assessed as reduction in vessel growth at 26 nM incubated for 24 hrs. In kind it is functional, Gallus gallus. Put shortly:
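White leghorn eggs incubated at 37.5 °C, 62% humidity. At 70 h, albumen removed and shell windowed. From 75 h, 15 agarose pellets (from a 26 mM DMSO stock in 2% agarose; final concentration 26 nM) placed on the area vasculosa.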

For test [7], the system named is MKN-45. Description: Induction of apoptosis in human MKN45 assessed as accumulation at subG1 phase at 10 uM incubated for 7 days by flow cytometry (reference value: 10.9 +/- 3.2%). It counts as functional.
The subject of test [8] is MKN-45. Description: Induction of apoptosis in human MKN45 assessed as accumulation at subG1 phase at 1 uM incubated for 7 days by flow cytometry (reference value: 10.9 +/- 3.2%). It counts as functional. A general note: Flow cytometry measures light scatter and fluorescence of single cells or particles in a stream.
The test system of test [9] is HUVEC. Description: Induction of apoptosis in human HUVEC assessed as accumulation at subG1 phase at 0.79 uM incubated for 4 days by flow cytometry (reference value: 15.4 +/- 1.5%). In kind it is functional.
The test system of test [10] is MOLM-14. Description: Cytotoxic activity against human MOLM14 cells assessed as cell viability at 20 uM incubated for 3 days by MTT assay. As to conditions: MOLM-14, 72 h, read-out: Activity. It counts as functional. Summed up:
(§2)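 MTT viability: exponentially growing cells, 10 000 viable cells/well in RPMI plated overnight, then exposed to test compounds for 3 days (HT-29, Molm-14) or 5 days (Mkn-45) at 37 °C, 5% CO2. MTT added for 4 h, then SDS/HCl solubilization overnight and absorbance read at 562 nm. Viability is expressed relative to untreated cells (100%). Triplicate.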
In general terms: Tetrazolium dyes change colour on reduction, which living cells bring about.

In test [11] the test system is MOLM-14. Description: Cytotoxic activity against human MOLM14 cells assessed as cell viability at 1 uM incubated for 3 days by MTT assay. It counts as functional. Conditions: MOLM-14, 72 h, read-out: Activity. Summed up:
as §2

Test [12] relates to MKN-45. Description: Cytotoxic activity against human MKN45 cells assessed as cell viability at 50 uM incubated for 5 days by MTT assay. In kind it is functional. As to conditions: MKN-45, 120 h, read-out: Activity. Summed up:
as §2

Receptor-type tyrosine-protein kinase FLT3 (Homo sapiens), sequence (P36888 whole entry): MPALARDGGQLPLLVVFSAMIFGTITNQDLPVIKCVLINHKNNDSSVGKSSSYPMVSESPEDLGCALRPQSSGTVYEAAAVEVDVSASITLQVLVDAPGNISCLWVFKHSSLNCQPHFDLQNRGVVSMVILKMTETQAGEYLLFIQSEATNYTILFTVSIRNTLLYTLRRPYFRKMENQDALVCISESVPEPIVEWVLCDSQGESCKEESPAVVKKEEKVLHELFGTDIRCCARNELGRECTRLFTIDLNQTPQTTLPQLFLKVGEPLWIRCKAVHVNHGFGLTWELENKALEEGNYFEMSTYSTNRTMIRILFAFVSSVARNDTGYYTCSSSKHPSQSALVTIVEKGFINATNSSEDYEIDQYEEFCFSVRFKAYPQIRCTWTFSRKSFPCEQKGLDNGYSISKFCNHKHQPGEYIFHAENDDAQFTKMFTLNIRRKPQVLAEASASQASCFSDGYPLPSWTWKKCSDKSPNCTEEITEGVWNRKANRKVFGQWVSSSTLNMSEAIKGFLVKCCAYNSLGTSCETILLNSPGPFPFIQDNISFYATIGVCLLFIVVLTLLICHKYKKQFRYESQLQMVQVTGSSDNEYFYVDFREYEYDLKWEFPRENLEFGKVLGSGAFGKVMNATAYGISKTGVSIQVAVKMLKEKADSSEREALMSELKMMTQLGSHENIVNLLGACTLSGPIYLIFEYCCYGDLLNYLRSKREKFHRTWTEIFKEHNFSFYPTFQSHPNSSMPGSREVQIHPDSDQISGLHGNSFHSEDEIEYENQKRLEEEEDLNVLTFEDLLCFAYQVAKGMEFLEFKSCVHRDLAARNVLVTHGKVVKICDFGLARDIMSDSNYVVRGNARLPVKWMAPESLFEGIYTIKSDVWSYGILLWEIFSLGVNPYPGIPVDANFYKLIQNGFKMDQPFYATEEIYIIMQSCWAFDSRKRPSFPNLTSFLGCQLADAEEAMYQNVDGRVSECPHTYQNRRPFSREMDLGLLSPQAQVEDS
RAF proto-oncogene serine/threonine-protein kinase (Homo sapiens), sequence (P04049 whole entry): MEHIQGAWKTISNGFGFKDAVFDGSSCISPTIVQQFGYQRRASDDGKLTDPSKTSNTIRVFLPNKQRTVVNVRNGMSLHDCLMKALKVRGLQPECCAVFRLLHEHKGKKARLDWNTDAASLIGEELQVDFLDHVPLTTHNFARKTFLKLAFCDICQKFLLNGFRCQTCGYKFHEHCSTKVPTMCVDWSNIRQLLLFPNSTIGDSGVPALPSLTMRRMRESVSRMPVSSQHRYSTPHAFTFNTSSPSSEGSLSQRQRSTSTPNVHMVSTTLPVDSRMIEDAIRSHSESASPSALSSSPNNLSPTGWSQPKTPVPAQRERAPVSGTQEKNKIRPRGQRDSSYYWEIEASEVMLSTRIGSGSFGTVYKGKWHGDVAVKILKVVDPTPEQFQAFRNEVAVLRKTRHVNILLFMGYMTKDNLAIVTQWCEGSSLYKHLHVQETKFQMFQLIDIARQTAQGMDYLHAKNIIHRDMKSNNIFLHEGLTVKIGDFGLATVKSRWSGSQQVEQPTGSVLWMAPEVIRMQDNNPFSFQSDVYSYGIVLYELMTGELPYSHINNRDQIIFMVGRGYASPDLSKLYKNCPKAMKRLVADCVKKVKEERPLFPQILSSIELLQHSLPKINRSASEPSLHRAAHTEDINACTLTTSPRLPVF
Platelet-derived growth factor receptor beta (Homo sapiens), sequence (P09619 whole entry): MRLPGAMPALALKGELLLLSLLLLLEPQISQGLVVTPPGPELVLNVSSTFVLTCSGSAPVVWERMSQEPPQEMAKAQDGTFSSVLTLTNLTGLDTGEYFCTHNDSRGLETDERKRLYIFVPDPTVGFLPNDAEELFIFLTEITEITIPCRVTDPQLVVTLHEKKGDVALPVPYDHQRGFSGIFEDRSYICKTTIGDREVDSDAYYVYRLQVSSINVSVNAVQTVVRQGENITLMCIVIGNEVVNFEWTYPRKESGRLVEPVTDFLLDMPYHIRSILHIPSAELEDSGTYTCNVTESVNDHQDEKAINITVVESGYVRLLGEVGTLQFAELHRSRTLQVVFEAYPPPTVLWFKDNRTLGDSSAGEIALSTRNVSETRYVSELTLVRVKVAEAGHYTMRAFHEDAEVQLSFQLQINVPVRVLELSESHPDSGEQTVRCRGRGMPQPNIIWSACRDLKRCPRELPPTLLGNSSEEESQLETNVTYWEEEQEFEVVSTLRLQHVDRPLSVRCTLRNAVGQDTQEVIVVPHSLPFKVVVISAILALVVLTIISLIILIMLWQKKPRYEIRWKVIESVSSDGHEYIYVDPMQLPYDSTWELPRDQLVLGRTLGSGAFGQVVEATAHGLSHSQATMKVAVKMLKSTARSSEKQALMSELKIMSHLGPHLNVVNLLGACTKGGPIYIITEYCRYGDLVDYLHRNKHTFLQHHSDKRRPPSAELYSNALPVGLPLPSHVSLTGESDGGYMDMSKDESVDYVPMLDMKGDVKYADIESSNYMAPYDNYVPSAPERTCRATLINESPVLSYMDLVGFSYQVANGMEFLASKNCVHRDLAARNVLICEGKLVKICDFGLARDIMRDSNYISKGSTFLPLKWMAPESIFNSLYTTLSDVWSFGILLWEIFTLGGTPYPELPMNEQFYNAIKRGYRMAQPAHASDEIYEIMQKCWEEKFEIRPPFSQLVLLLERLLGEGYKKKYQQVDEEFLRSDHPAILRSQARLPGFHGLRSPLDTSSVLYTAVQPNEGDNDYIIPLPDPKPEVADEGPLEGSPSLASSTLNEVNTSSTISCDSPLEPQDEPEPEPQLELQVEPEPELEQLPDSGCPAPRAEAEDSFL
Glycogen synthase kinase-3 beta, sequence (P49841 whole entry): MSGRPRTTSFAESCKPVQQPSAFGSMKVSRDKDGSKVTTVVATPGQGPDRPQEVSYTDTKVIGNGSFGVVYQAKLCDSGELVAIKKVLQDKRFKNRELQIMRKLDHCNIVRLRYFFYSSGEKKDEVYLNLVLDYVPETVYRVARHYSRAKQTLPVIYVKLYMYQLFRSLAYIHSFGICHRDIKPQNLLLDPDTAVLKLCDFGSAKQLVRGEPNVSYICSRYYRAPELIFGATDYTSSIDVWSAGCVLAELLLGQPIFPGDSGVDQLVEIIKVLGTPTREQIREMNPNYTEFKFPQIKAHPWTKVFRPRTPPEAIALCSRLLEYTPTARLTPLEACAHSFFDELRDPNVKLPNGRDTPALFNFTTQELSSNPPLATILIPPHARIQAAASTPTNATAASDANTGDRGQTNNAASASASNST

By IC50 is commonly meant the midpoint of a concentration-inhibition curve. The low end stands for inhibition by little substance, the high end for a need for much substance. For the molecule `COc1cc(C2=C(c3c[nH]c4cnccc34)C(=O)NC2=O)cc(OC)c1OC`, the Activity turned out to be 106% in [1]; 0% in test [2]; 117% in test [3]; 103% in [4]; 16.5% in test [7]; 12.8% in test [8]. Also, the Activity in [9] is listed as 48%. In addition, in test [5], the IC50 came to 9 nM. Also, in test [6], the “inhibition (INH)” value is 32%. In test [10], the viability at 20 µM turned out to be 5.39%. Moreover, the viability at 1 µM in test [11] came to 54.2%. Also, the viability at 50 µM in [12] is 68.6%.
